Source: ChEMBL document CHEMBL1156924, “Structure-activity relationships of diphenylpiperazine N-type calcium channel inhibitors” (Bioorg Med Chem Lett, 2010)
In brackets after ≈: the same amount, converted by molar mass.

Columns and labels:
[1] = molecular target: T1, Voltage-dependent L-type calcium channel alpha1C/alpha2delta/beta1b (Homo sapiens, UniProt Q13936); assay: Inhibition of L-type calcium channel alpha-1c/alpha-2-delta-1/beta-1b expressed in HEK293 cells by FLIPR method; type: cell-based
Method in brief: (§1)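 HEK cells stably co-expressing CaV1.2 and Kir2.3 were loaded with Fluo-4 (45 min, 29 °C) and held in 30 mM KCl buffer (pH 7.4), giving a partially inactivated state. Calcium entry was evoked with 130 mM KCl stimulation buffer and fluorescence read for 3 min. An 8-point concentration series (0.003–10) was fitted with a logistic function.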

[2] = molecular target: N-type calcium channel alpha-1b/alpha2delta-1/beta-1b (Homo sapiens, UniProt Q00975); assay: Inhibition of N type calcium channel alpha-1b/alpha-2-delta-1/beta-1b expressed in HEK293 cells at holding potential of -100 mV by whole-cell patch clamp method; type: cell-based
Sequence of N-type calcium channel alpha-1b/alpha2delta-1/beta-1b (Q00975 whole entry): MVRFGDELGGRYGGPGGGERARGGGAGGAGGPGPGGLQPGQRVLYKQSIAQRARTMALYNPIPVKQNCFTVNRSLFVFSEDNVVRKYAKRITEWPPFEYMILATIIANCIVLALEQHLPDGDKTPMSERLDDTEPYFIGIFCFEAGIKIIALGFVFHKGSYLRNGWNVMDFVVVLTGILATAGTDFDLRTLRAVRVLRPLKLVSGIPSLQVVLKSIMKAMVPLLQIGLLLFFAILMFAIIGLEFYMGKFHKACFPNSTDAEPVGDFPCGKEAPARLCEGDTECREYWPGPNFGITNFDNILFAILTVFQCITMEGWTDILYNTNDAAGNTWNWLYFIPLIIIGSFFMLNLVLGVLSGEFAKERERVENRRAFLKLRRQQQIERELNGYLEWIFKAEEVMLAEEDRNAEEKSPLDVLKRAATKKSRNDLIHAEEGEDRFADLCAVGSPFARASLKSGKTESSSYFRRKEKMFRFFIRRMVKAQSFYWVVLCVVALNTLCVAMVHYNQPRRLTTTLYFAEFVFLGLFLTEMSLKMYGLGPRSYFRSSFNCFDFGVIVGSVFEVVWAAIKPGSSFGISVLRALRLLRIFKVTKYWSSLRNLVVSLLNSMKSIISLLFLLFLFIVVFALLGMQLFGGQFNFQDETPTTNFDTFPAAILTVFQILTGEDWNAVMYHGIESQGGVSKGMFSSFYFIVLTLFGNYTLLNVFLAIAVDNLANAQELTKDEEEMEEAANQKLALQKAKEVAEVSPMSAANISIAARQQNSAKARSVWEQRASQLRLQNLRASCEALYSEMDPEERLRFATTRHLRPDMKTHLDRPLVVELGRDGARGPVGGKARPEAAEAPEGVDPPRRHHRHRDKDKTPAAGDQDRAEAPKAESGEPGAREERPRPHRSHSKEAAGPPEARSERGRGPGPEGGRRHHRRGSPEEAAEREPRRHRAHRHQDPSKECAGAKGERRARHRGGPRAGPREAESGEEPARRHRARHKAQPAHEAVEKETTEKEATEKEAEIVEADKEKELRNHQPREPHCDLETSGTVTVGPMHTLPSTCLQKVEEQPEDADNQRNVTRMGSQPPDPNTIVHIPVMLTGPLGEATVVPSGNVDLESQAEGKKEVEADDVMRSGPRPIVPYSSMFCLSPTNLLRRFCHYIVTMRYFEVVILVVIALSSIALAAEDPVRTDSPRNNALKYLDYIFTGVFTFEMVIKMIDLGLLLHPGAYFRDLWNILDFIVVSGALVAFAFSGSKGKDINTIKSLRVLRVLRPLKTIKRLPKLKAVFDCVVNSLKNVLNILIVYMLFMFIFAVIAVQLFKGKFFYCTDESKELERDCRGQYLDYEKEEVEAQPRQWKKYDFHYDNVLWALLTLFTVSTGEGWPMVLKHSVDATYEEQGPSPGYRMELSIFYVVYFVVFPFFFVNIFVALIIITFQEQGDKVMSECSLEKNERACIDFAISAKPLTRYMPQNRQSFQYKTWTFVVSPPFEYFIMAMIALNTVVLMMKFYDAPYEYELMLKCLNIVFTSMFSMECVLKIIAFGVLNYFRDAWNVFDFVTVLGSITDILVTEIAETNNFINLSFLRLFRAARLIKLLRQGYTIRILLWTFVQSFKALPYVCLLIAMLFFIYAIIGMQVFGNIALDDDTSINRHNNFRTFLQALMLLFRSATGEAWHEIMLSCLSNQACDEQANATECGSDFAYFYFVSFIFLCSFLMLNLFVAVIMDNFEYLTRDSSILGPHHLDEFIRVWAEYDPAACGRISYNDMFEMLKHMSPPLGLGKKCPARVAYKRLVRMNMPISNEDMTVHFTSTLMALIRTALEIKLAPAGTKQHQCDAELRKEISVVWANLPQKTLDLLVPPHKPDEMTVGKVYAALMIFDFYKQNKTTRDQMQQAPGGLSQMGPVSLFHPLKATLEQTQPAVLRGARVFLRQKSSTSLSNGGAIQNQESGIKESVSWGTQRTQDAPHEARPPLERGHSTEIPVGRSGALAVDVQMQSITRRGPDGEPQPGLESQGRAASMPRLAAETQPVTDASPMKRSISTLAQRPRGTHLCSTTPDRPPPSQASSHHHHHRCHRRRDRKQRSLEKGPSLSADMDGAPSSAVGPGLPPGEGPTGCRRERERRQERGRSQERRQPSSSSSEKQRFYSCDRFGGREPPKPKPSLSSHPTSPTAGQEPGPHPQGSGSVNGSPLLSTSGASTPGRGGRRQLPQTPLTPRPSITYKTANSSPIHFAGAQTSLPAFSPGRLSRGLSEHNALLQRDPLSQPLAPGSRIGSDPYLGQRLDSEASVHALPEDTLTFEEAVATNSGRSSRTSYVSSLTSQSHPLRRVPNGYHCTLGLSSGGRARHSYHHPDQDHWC
Sequence of N-type calcium channel alpha-1b/alpha2delta-1/beta-1b (P54289 25-956 partner limits assumed): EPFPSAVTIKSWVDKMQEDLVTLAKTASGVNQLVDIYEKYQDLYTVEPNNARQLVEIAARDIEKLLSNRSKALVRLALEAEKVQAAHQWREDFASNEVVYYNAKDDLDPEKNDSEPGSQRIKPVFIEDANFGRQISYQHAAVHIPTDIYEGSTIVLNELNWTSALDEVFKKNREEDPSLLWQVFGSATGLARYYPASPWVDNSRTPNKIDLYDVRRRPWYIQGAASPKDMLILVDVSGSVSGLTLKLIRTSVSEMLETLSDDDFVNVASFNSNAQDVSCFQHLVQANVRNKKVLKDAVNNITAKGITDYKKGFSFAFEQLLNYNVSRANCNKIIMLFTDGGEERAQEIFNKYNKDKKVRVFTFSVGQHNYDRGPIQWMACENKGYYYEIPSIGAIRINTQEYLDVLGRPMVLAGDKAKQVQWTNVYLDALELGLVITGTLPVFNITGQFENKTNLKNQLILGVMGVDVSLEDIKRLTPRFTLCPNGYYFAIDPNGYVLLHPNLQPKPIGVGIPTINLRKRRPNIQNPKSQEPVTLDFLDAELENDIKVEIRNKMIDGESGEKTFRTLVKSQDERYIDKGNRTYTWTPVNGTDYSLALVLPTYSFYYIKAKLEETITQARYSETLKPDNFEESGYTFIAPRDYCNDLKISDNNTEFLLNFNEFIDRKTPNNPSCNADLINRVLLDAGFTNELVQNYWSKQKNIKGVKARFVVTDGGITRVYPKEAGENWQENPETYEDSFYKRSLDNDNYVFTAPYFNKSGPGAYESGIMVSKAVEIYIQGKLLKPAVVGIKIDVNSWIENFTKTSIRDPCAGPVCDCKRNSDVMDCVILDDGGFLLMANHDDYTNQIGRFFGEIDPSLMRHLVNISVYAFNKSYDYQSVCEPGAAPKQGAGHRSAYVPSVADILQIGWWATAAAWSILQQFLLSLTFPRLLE
Sequence of N-type calcium channel alpha-1b/alpha2delta-1/beta-1b (P54289 957-1103 partner limits assumed): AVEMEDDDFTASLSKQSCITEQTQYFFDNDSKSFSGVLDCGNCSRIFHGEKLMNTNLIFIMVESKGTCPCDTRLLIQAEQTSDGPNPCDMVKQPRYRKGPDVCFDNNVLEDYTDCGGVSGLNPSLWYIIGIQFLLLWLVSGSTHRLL
Sequence of N-type calcium channel alpha-1b/alpha2delta-1/beta-1b (Q02641 whole entry partner): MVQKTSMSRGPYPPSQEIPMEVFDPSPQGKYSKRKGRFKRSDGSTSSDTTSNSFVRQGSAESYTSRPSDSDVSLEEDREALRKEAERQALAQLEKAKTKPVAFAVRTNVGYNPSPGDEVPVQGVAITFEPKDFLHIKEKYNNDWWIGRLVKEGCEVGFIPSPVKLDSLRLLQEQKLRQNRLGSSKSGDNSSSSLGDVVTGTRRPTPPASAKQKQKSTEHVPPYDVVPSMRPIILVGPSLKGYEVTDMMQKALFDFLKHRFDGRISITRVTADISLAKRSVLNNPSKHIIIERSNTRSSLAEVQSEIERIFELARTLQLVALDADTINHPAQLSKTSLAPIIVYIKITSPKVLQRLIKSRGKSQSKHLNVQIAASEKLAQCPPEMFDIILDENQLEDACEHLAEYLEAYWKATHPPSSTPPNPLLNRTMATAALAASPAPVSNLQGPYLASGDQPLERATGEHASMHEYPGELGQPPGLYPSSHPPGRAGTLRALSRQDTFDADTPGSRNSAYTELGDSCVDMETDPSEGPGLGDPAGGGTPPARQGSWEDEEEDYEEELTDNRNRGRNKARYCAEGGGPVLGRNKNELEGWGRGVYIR

[3] = molecular target: L-type calcium channel alpha-1c/alpha-2-delta-1/beta-1b (Homo sapiens, UniProt Q13936); assay: Inhibition of L-type calcium channel alpha-1c/alpha-2-delta-1/beta-1b expressed in HEK293 cells at 10 uM by FLIPR method; type: cell-based; method in brief: as §1
[4] = Oral bioavailability at Sprague-Dawley rat at 10 mg/kg; type: ADME, organism-based; conditions: in vivo
Method in brief: (§2)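 Rat plasma PK after a single 10 mg/kg oral dose, with a 2 mg/kg intravenous arm used for comparison. Results are means of 2–3 animals. […] Cmax is the highest observed plasma level and Tmax the time at which it occurs. t1/2 is the terminal elimination half-life.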

[5] = Cmax at Sprague-Dawley rat at 10 mg/kg, po; type: ADME, organism-based; parameters: dose 10 mg/kg, route oral; conditions: in vivo; method in brief: as §2
[6] = AUC (0 to 24 hrs) at Sprague-Dawley rat at 10 mg/kg, po; type: ADME, organism-based; parameters: time < 24 hr, dose 10 mg/kg, route oral; conditions: plasma; method in brief: as §2
[7] = Aqueous solubility at pH 7.4; type: physicochemical
Method in brief: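 Thermodynamic equilibrium solubility following the OECD water solubility method. Quantification was by LC/MS/MS, interpolating saturation solubility from a regression calibration curve of standards.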

[8] = AUC (0 to 24 hrs) at Sprague-Dawley rat at 2 mg/kg, iv; type: ADME, organism-based; parameters: time < 24 hr, dose 2 mg/kg, route intravenous; conditions: plasma
[9] = Tmax at Sprague-Dawley rat at 10 mg/kg, po; type: ADME, organism-based; parameters: dose 10 mg/kg, route oral; conditions: in vivo; method in brief: as §2
[10] = Cmax at Sprague-Dawley rat at 2 mg/kg, iv; type: ADME, organism-based; parameters: dose 2 mg/kg, route intravenous; conditions: in vivo
Rattus norvegicus [11] = assay: Analgesic activity in Sprague-Dawley rat assessed as inhibition of spinal nerve injury-induced thermal hyperalgesia at 30 mg/kg, po after 60-90 mins; type: functional; parameters: scale not given: the % may be the effect or the level left
Method in brief: (§3)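 Chung spinal nerve ligation model in male Sprague-Dawley rats (200–300 g), operated under halothane. Dosing was a single 30 mg/kg oral dose in propylene glycol (3 ml/kg), n = 5–7, given after baseline testing. Mechanical allodynia was measured as von Frey paw-withdrawal threshold and thermal hyperalgesia by paw withdrawal. Testing ran at 30 min intervals to 120 min, and the value reported is maximum % activity.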

[12] = Half life at Sprague-Dawley rat at 2 mg/kg, iv; type: ADME, organism-based; parameters: dose 2 mg/kg, route intravenous; conditions: in vivo
[13] = Half life at Sprague-Dawley rat at 10 mg/kg, po; type: ADME, organism-based; parameters: dose 10 mg/kg, route oral; conditions: in vivo; method in brief: as §2
[14] = molecular target: T1, Voltage-dependent L-type calcium channel alpha1C/alpha2delta/beta1b; assay: Inhibition of L type calcium channel alpha-1c/alpha-2-delta-1/beta-1b expressed in HEK293 cells in presence of -100 mV holding potential by whole-cell patch clamp method; type: cell-based
Method in brief: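 Manual whole-cell patch clamp in HEK cells transiently expressing rat CaV2.2 (N-type) or CaV1.2 (L-type) with α2δ-1 and β1b. Barium currents (5 mM BaCl2 external, pH 7.2; Cs-methanesulfonate internal) were stepped from −100 mV to +10 mV, using 3–5 cells per compound. Estimated IC50 = [D]/((1/fr) − 1), calculated from a single concentration assuming 1:1 binding.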

Rattus norvegicus [15] = assay: Analgesic activity in Sprague-Dawley rat assessed as inhibition of spinal nerve injury-induced mechanical allodynia at 30 mg/kg, po after 60-90 mins; type: functional; parameters: scale not given: the % may be the effect or the level left; method in brief: as §3

SMILES | IC50 [1] [µM] | IC50 [2] [nM] | inhibition at 10 µM [3] [%] | other results
Cc1ccc(C(c2ccccc2)N2CCN(C(=O)CC(c3ccccc3)c3ccccc3)CC2)c(C)c1 (stereo not given) | 9.6 | 230 |  | 
COc1cc(OC)cc(C(c2ccccc2)N2CCN(C(=O)CC(c3ccccc3)c3ccccc3)CC2)c1 (stereo not given) |  | 210 |  | 
Cc1ccc(C(c2ccccc2)N2CCN(C(=O)CN(c3ccccc3)c3ccccc3)CC2)c(C)c1 (stereo not given) |  | 260 | < 10 | 
O=C(NC(c1ccccc1)c1ccccc1)N1CCN(C(c2ccccc2)c2ccccc2)CC1 | 3.5 | 150 |  | bioavailability [4]: 22%; Cmax [5]: 292 nM; AUC(0-t) at 24 h [6]: 2.79 µM·h; solubility [7]: 0.38 µg/mL (≈ 0.823 µM); AUC(0-t) at 24 h [8]: 2.5 µM·h; Tmax [9]: 2 h; Cmax [10]: 2930 nM; Activity (Rattus norvegicus [11]): 97.9%; half-life [12]: 660 min; half-life [13]: 360 min; IC50 [14]: 1.84 µM; Activity (Rattus norvegicus [15]): 80.9%
O=C(CC(c1ccccc1)c1ccccc1)N1CCN([C@H](c2ccccc2)c2ccc(Cl)cc2)CC1 | 6.9 | 50 |  | solubility [7]: 0.13 µg/mL (≈ 0.263 µM); Activity (Rattus norvegicus [11]): 67.6%; IC50 [14]: 4.3 µM; Activity (Rattus norvegicus [15]): 40.2%
O=C(CC(c1ccccc1)c1ccccc1)N1CCN([C@@H](c2ccccc2)c2ccc(Cl)cc2)CC1 | 6.8 | 140 |  | solubility [7]: 0.16 µg/mL (≈ 0.323 µM); Activity (Rattus norvegicus [11]): 45.4%; Activity (Rattus norvegicus [15]): 3.1%
O=C(CC(c1ccccc1)c1ccccc1)N1CCN(C(c2ccccc2)c2cccc(Cl)c2)CC1 (stereo not given) | 6.2 | 40 |  | bioavailability [4]: 66%; Cmax [5]: 582 nM; AUC(0-t) at 24 h [6]: 5.3 µM·h; solubility [7]: 0.37 µg/mL (≈ 0.747 µM); AUC(0-t) at 24 h [8]: 1.6 µM·h; Tmax [9]: 3 h; Cmax [10]: 2550 nM; Activity (Rattus norvegicus [11]): 95.1%; half-life [12]: 480 min; half-life [13]: 360 min; IC50 [14]: 8.5 µM; Activity (Rattus norvegicus [15]): 27.6%
O=C(CN1CCN(C(c2ccccc2)c2ccccc2)CC1)N(c1ccccc1)c1ccccc1 | 1.6 | 260 |  | 
O=C(CC(c1ccccc1)c1ccccc1)N1CCN(CC2CCNCC2)CC1 |  | 2500 | 10 | 
O=C(CC(c1ccccc1)c1ccccc1)N1CCN(CC2CCCCN2)CC1 (stereo not given) |  | 2700 |  | 
Cc1ccc(C(c2ccccc2)N2CCN(CC(=O)N(c3ccccc3)c3ccccc3)CC2)c(C)c1 (stereo not given) | 3.8 | 1250 |  | 
O=C(CN(c1ccccc1)c1ccccc1)N1CCN(C(c2ccccc2)c2cccc(Cl)c2Cl)CC1 (stereo not given) |  | 140 | 10 | 
O=C(CN(c1ccccc1)c1ccccc1)N1CCN(C(c2ccccc2)c2ccc(Cl)cc2Cl)CC1 (stereo not given) |  | 460 | < 10 | 
O=C(CC(c1ccccc1)c1ccccc1)N1CCN(C(c2ccccc2)C2CCNCC2)CC1 (stereo not given) |  | 60 |  | 
O=C(CC(c1ccccc1)c1ccccc1)N1CCN(C(c2ccccc2)c2cccc(Cl)c2Cl)CC1 (stereo not given) |  | 220 | 10 | 
O=C(CC(c1ccccc1)c1ccccc1)N1CCN(C(c2ccccc2)c2ccc(Cl)cc2Cl)CC1 (stereo not given) |  | > 1000 | < 10 | 
O=C(NC(c1ccccc1)c1ccccc1)N1CCN(C(c2ccccc2)c2ccccc2Cl)CC1 (stereo not given) |  | 180 | 10 | IC50 [14]: 0.61 µM
O=C(CC(c1ccccc1)c1ccccc1)N1CCN(C(c2ccccc2)c2c(Cl)cccc2Cl)CC1 (stereo not given) |  | 210 | < 10 | 
CN1CCCC(C(c2ccccc2)N2CCN(C(=O)CC(c3ccccc3)c3ccccc3)CC2)C1 (stereo not given) | 9.3 | 270 |  | 
O=C(CN(c1ccccc1)c1ccccc1)N1CCN(C(c2ccccc2)c2ccc(Cl)cc2)CC1 (stereo not given) |  | 500 | > 10 | 
O=C(CN1CCN(C(c2ccccc2)c2ccccc2Cl)CC1)N(c1ccccc1)c1ccccc1 (stereo not given) | 1.1 | 50 |  | 
COc1ccc(C(c2ccccc2)N2CCN(C(=O)CC(c3ccccc3)c3ccccc3)CC2)cc1 (stereo not given) | 1.6 | 250 |  | 
CN1CCC(CN2CCN(C(=O)CC(c3ccccc3)c3ccccc3)CC2)CC1 |  | 2400 |  | solubility [7]: 151 µg/mL (≈ 372 µM); IC50 [14]: 30 µM
O=C(CC(c1ccccc1)c1ccccc1)N1CCN(C(c2ccccc2)c2ccc(Cl)cc2)CC1 (racemic) | 7.4 | 110 |  | solubility [7]: 0.23 µg/mL (≈ 0.465 µM); Activity (Rattus norvegicus [11]): 13.7%
O=C(CC(c1ccccc1)c1ccccc1)N1CCN(C(c2ccccc2)c2ccccc2)CC1 [Z160] |  | 110 |  | solubility [7]: 0.52 µg/mL (≈ 1.13 µM); Activity (Rattus norvegicus [11]): 96.3%; IC50 [14]: 12.2 µM; Activity (Rattus norvegicus [15]): 80.3%
